Data reported in ChEMBL document CHEMBL1140071, “A new synthetic access to furo[3,2-f]chromene analogues of an antimycobacterial” (2008).
Values after ≈ are worked out from the molar mass of the structure shown.

Columns and labels:
[1] = system: Mycobacterium tuberculosis; experiment: Antimycobacterial activity against Mycobacterium tuberculosis H37Rv after 6 days by microdilution resazurin assay; assay type: functional; conditions: 144 h
Outline: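 Inoculum of virulent M. tuberculosis H37Rv grown in Dubos broth plus 10% ADC. Compounds from 50 mg/mL DMSO stocks, serially diluted twofold in Dubos medium (500 down to 0.9), with DMSO and isoniazid controls. Incubated 6 days at 37 °C, then 0.01% resazurin for 24 h more. MIC read as the lowest concentration without the blue-to-pink shift.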

[2] = system: Mycolicibacterium smegmatis; experiment: Antimycobacterial activity against Mycobacterium smegmatis mc2 155 after 48 hrs by microdilution resazurin assay; assay type: functional; conditions: str. MC2 155, 48 h
Outline: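 M. smegmatis mc²155 inoculum grown in Dubos medium with 10% ADC. Twofold serial drug dilutions (from 500 to 0.9) in Dubos medium, from 50 mg/mL DMSO stocks. DMSO and isoniazid controls. Sealed plates at 37 °C for 48 h, then 0.01% resazurin added for another 24 h at 37 °C. MIC is the lowest concentration preventing the blue-to-pink change.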

Row | SMILES | MIC95 [1] [µg/mL] | MIC95 [2] [µg/mL]
1 | CC1(C)C=Cc2c(ccc3oc4c(c23)CCCC4)O1 | 120 (≈ 472 µM) | > 500
2 | CC1(C)C=Cc2c(ccc3oc4ccccc4c23)O1 | 10 (≈ 40 µM) | 10 (≈ 40 µM)
3 | CC1(C)CCc2c(ccc3oc4ccccc4c23)O1 | 10 (≈ 39.6 µM) | 10 (≈ 39.6 µM)
4 | CC1(C)CCc2c(ccc3oc(-c4cccnc4)cc23)O1 | 10 (≈ 35.8 µM) | 6.2 (≈ 22.2 µM)
5 | Cc1c(-c2ccncc2)oc2ccc3c(c12)C=CC(C)(C)O3 | 3 (≈ 10.3 µM) | 6.2 (≈ 21.3 µM)
6 | Oc1ccc2oc(-c3ccccc3)cc2c1 | 125 (≈ 595 µM) | 8 (≈ 38.1 µM)
7 | Oc1ccc2oc(-c3ccncc3)cc2c1 | > 10 | > 50
8 | C#CC(C)(C)Oc1ccc2oc(-c3ccncc3)cc2c1 | 16 (≈ 57.7 µM) | 25 (≈ 90.1 µM)
9 | CC1(C)C=Cc2c(ccc3c2C2CCCOC2O3)O1 (centres undefined) | 250 (≈ 968 µM) | 125 (≈ 484 µM)
10 | CC1(C)C=Cc2c(ccc3oc(-c4cccc(Br)n4)cc23)O1 | > 10 | > 50
11 | CN(C)CCCNc1ccc(-c2cc3c4c(ccc3o2)OC(C)(C)C=C4)cn1 | 10 (≈ 26.5 µM) | 12.5 (≈ 33.1 µM)
12 | CC(=O)OCCCc1coc2ccc3c(c12)C=CC(C)(C)O3 | > 500 | > 500
13 | CC1(C)C=Cc2c(ccc3occ(CCCO)c23)O1 | 125 (≈ 484 µM) | 62 (≈ 240 µM)
14 | O=Cc1c(O)ccc2c1C1CCCOC1O2 (centres undefined) | 125 (≈ 568 µM) | > 125
15 | CC1(C)CCc2c(ccc3oc(-c4ccccn4)cc23)O1 | 10 (≈ 35.8 µM) | 25 (≈ 89.5 µM)
16 | Cc1c(-c2ccncc2)oc2ccc(O)cc12 | > 10 | > 50
17 | CC1(C)C=Cc2c(ccc3oc(-c4ccncc4)cc23)O1 | 2.5 (≈ 9.01 µM) | 3 (≈ 10.8 µM)
18 | CN(C)CCCNc1cccc(-c2cc3c4c(ccc3o2)OC(C)(C)C=C4)n1 | 10 (≈ 26.5 µM) | 12.5 (≈ 33.1 µM)
19 | CC1(C)C=Cc2c(ccc3oc(-c4ccccc4)cc23)O1 | 32 (≈ 116 µM) | > 500
20 | CC1(C)C=Cc2c(ccc3oc(-c4ccc(Br)nc4)cc23)O1 | > 10 | > 50
21 | Cc1cc2c3c(ccc2o1)OC(C)(C)C=C3 | > 500 | > 500
22 | NNC(=O)c1ccncc1 [ISONIAZID] | 0.1 (≈ 0.729 µM) | 12 (≈ 87.5 µM)
